Published values gathered from unrelated publications.
CDK5 with p35: Cyclin-dependent kinase 5, with p35 (CDK5, Homo sapiens, UniProt Q00535)
CDK5: Cyclin-dependent kinase 5 (CDK5, Homo sapiens, UniProt Q00535)
CDK5 with p25: Cyclin-dependent kinase 5, with p25 (CDK5, Homo sapiens, UniProt Q00535)

With N#CCCc1ccc2c(c1)-c1[nH]c3ccc([N+](=O)[O-])cc3c1CC(=O)N2 the remaining signal was 2.6% (CDK5 with p35; cell-free assay; 0.5 µM).
With CS(=O)(=O)N1CCCC(NC(=O)[C@H](CCC2CCCCC2)NC(=O)c2ccc(CNc3ncnc4c3nnn4-c3ccccc3)cc2)C1 (stereo partly drawn) the remaining binding was 94% (CDK5; cell-free assay, competition with immobilised ligand; 0.1 µM).
With CCCOc1ccc(OC)c(F)c1C(=O)c1ccc(C(=O)N[C@@H]2CNC[C@H]2NC(=O)c2ccc3[nH]ncc3c2)cc1 the remaining activity was 95% (CDK5 with p25; enzyme activity, inhibitor; 0.5 µM).
The remaining binding of CC(=O)c1c(NS(C)(=O)=O)c2cc(-c3ccc(Cl)cc3)c(-c3ccc(Cl)cc3Cl)nc2n(C)c1=O is reported as 100% (CDK5; cell-free assay, competition with immobilised ligand; 1 µM).
The remaining signal of O=C1NC(=O)c2cc(Nc3ccc(F)cc3)c(Nc3ccc(F)cc3)cc21 is reported as 98.5% (CDK5 with p35; cell-free assay; 0.5 µM).
COc1ccc2c(c1)O[C@@H](c1ccc(OC)c(OC)c1)C[C@H]2NC(=O)C1(c2ccc3c(c2)OC(F)(F)O3)CC1 gave a remaining binding of 100% (CDK5; cell-free assay, competition with immobilised ligand; 1 µM).
Nc1nc(Nc2ccc(S(N)(=O)=O)cc2)nn1C(=O)c1c(F)cccc1F has a remaining signal of 0.212% (CDK5 with p35; cell-free assay; 0.5 µM).
The remaining activity of CC[C@H](C)[C@H](NC(=O)[C@H](CCC(N)=O)NC(=O)[C@H](CC(C)C)NC(=O)[C@H](CCSC)NC(=O)[C@H](CCCCN)NC(=O)[C@H](CO)NC(=O)[C@H](CO)NC(=O)[C@H](CCSC)NC(=O)[C@H](CC(C)C)NC(=O)[C@H](CC(N)=O)NC(=O)[C@@H](NC(=O)[C@@H](NC(=O)[C@H](CO)NC(=O)[C@H](CC(C)C)NC(=O)[C@H](CS)NC(=O)[C@H](CCCNC(=N)N)NC(=O)[C@H](CC(=O)O)NC(=O)[C@H](Cc1c[nH]c2ccccc12)NC(=O)[C@H](Cc1ccccc1)NC(=O)[C@H](C)NC(=O)[C@H](CCC(=O)O)NC(=O)[C@@H](N)CCCCN)C(C)C)[C@@H](C)CC)C(=O)N[C@@H](CC(N)=O)C(=O)N[C@@H](C)C(=O)O is reported as 87% (CDK5 with p25; enzyme activity, inhibitor, radiometric; 10 µM, 20 min).
Cc1ccc(C(=O)NCc2ccsc2)cc1C#Cc1cn(C(C)C)c2ncnc(N)c12 gave an activity vs control of 95% (CDK5 with p25; enzyme activity, inhibitor; 1 µM).
